Drawing on PubChem BioAssay AID624067 (The Scripps Research Institute Molecular Screening Center, 2012), this text covers IC50 for 5 compounds.

Structures are written as SMILES. Where “and” joins values, the source holds several entries; their conditions need not be identical. Identical values can stand only once.

Insulin-degrading enzyme (Homo sapiens), sequence (P14735 whole entry, looked up): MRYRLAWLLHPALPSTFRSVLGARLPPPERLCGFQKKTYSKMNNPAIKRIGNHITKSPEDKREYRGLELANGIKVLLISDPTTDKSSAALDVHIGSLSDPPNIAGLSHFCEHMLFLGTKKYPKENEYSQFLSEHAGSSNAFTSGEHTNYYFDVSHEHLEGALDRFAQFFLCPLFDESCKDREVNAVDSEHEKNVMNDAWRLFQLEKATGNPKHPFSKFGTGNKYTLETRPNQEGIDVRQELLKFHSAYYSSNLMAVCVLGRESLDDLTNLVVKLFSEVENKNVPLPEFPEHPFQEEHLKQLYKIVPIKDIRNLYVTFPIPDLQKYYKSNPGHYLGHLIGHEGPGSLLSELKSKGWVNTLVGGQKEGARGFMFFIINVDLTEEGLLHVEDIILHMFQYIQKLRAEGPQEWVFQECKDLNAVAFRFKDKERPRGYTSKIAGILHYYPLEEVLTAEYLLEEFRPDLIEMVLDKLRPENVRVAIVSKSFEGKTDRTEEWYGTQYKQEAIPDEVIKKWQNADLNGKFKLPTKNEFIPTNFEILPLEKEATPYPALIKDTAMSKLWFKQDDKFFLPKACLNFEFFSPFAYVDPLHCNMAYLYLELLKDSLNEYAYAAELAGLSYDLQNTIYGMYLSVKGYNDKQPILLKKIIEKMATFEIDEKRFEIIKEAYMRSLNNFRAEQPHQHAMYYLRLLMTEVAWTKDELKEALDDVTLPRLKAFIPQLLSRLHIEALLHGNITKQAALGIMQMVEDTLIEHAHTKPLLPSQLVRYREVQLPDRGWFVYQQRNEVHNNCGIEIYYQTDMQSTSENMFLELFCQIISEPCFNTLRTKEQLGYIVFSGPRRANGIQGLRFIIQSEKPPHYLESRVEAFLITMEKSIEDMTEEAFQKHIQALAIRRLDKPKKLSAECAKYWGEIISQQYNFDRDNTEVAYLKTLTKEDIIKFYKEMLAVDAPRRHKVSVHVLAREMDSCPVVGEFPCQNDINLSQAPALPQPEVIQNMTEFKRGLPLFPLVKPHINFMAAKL

The target of the experiment is Insulin-degrading enzyme (Homo sapiens) (UniProt P14735). Nature of the experiment: inhibitors of wild-type recombinant IDE, late-stage follow-up, counter-screen for IDE inhibitor project, biochemical, fluorescence polarization, run by assay provider (AID 624067). The settings on record: FAbetaB cleavage. The gist of the method: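 Assay system: Recombinant WT human IDE | Schedule: Enzyme reaction at 22 °C | Doses: 10 semi-log points, top 100 µM | Benchmarks: High control Ii1 | Technique: Fluorescence polarization, 485/525 nm, avidin capture | Medium: HEPES pH 7.4, NaCl, MgCl2, 0.1% BSA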
One may read the IC50 as the concentration at which inhibition is half-maximal. With `Clc1cccc(-c2nnc(SCc3nc4ccccc4[nH]3)n2Cc2ccco2)c1`, the IC50 was 3.9 µM.

Consider `Cc1cccc(-c2nnc(SCc3nc4ccccc4[nH]3)n2Cc2ccco2)c1`, for which the IC50 was 5.7 µM and 8.9 µM.

Consider `O=c1c2ccccc2sn1-c1cc(S(=O)(=O)N2CCOCC2)ccc1N1CCOCC1`, for which the 50% inhibitory concentration (IC50) was 1.4 µM.

Consider `COc1ccc(C(=O)N2CCN(C(=O)C3COc4ccccc4O3)CC2)cc1OC` (stereo not given), for which the IC50 was 1.9 µM and > 33 µM (inactive).

Turning to `O=C(Nc1cccc(C(F)(F)F)c1)c1csc(-c2ccncc2)n1`, the IC50 was 5.3 µM.
